Measurements of several laboratories.
Compare with care: the assays were run in different laboratories.
Cell line: MCF7
Read-out: cell growth or viability

SMILES	test	conditions	measurement	value
C=C(C)[C@H](CC=C(C)C)Cc1c(O)cc(OC)c(C(=O)/C=C/c2ccc(O)cc2O)c1O	MTT	–	IC50	23 µM
COc1ccc(-c2nc3ncccn3c2NC(C)(C)CC(C)(C)C)cc1O	MTT	25 µM, 48 h	viability	65.3%
COc1cc2c(OC)nc3c4cc5c(cc4cc(OC(C)=O)c3c2cc1OC)OCO5	MTT	–	GI50	4.5 µM
CC1(C)CC[C@]2(C)CC[C@]3(C)[C@H]4CC=C5[C@@H](CC[C@H](O)C5(C)C)[C@]4(C)CC[C@@]3(C)[C@@H]2C1	WST-1	–	IC50	28.4 µM
CC(C)(C)CC(C)(C)Nc1c(-c2cccnc2)nc2ncccn12	MTT	25 µM, 48 h	viability	93.9%
COc1cccc2c1C(=O)c1c(O)c3c(c(O)c1C2=O)C[C@@](O)(C(=O)CO)C[C@@H]3O[C@H]1C[C@H](N)[C@H](O)[C@H](C)O1	MTT	10 µM, 24 h	viability	11.8%
COc1cc(O)c(CC=C(C)C)c2c1C(=O)CC(c1ccc(O)cc1)O2 (stereo not drawn)	MTT	48 h	IC50	> 100 µM
CC(C)(C)CC(C)(C)Nc1c(-c2cccc(C#N)c2)nc2ncccn12	MTT	25 µM, 48 h	viability	73.6%
O=C(Nc1ccccc1OS(=O)(=O)c1ccc(F)cc1)c1ccc2ncccc2c1	MTT	100 µM, 24 h	viability	85.6%
COc1cccc2c1C(=O)c1c(O)c3c(c(O)c1C2=O)C[C@@](O)(C(=O)CO)C[C@@H]3O[C@H]1C[C@H](N)[C@H](O)[C@H](C)O1	MTT	48 h	IC50	0.8 µM
O=c1[nH]cc(F)c(=O)[nH]1	crystal violet	72 h	CC50	641 µM
COC(=O)[C@]1(O)C[C@@H](O)[C@@H](O)[C@H](OC(=O)/C=C/c2ccc(O)c(O)c2)C1	WST-1	–	IC50	10.2 µM
COc1cc2c(OC)nc3c4cc5c(cc4cc(OCCN4CCC(N6CCCCC6)CC4)c3c2cc1OC)OCO5	MTT	–	GI50	12 µM
C=C(C)[C@H](CC=C(C)C)Cc1c(O)cc(O)c2c1O[C@H](c1ccccc1O)CC2=O	MTT	48 h	IC50	21.3 µM
C/C=C(/C)C(=O)O[C@@H]1[C@H](OC(C)=O)c2c(ccc3ccc(=O)oc23)OC1(C)C	WST-1	–	IC50	39.1 µM
